*1 amine or outer side, *2 acyl side, *3 side chain or, on linkers, in order; H or OH if unused. Where a SMILES comes first, the peptide text is derived from it. Side-chain parts run from the residue outwards. [ ]: non-standard residue; d: D form. The star is where a group is joined. NMeF = CN[C@@H](Cc1ccccc1)C(=O)O; CO = O=C([*:1])[*:2]; OAll = C=CCO*
Columns and labels:
[1] = target: Chitinase A (Serratia marcescens, UniProt P07254); assay: Displacement of 4-methylumbelliferydiacetyl-chitobiose from Serratia marcescens ChiA
In short: (§1)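 Crude S. marcescens chitinase diluted in 0.1 M phosphate pH 7.0 (ChiA x10, ChiB x40, ChiC1 x4) was mixed with inhibitor in MeOH, buffer and 80 μM (solution added) 4-MU-(GlcNAc)2, then incubated 5 min. Fluorescence (ex 355/em 460 nm) was read every 60 s. The 4-methylumbelliferone production rate was corrected for each inhibitor's quenching using inhibitor plus 4MU mixtures. IC50 came from sigmoidal dose-response fits.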

[2] = target: T1, Chitinase B (Serratia marcescens, UniProt P11797); assay: Displacement of 4-methylumbelliferydiacetyl-chitobiose from Serratia marcescens ChiB; in short: as §1
T1 sequence (P11797 whole entry): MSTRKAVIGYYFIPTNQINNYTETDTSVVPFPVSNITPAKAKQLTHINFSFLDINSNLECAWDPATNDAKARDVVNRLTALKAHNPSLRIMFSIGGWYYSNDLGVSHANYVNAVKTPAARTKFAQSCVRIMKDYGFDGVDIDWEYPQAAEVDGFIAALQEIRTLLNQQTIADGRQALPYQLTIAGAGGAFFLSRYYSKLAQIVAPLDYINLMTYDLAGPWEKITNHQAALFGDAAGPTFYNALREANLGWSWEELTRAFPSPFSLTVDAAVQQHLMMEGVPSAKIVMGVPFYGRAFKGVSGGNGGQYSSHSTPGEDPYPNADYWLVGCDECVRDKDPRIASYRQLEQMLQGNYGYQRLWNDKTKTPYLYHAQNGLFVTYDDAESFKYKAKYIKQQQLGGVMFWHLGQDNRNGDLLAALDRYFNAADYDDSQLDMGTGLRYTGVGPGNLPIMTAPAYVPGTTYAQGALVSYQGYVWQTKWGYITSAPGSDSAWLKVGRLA

[3] = target: T2, Chitinase C1 (Serratia marcescens, UniProt Q700B8); assay: Displacement of 4-methylumbelliferydiacetyl-chitobiose from Serratia marcescens ChiC; in short: as §1
T2 sequence (Q700B8 whole entry): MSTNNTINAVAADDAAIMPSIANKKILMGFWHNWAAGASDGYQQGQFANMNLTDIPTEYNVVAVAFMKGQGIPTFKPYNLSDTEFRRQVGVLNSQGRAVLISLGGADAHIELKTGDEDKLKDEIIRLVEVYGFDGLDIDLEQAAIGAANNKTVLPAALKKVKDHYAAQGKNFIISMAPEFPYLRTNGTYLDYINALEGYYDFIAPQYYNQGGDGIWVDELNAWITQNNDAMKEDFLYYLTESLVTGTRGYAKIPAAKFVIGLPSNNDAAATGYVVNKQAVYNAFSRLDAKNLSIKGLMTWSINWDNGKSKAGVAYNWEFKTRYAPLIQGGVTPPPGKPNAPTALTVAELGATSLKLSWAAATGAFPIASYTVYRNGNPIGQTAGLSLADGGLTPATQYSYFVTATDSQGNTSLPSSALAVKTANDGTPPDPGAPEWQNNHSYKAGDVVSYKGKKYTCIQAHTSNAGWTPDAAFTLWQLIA

Sequence of Chitinase A (P07254 whole entry): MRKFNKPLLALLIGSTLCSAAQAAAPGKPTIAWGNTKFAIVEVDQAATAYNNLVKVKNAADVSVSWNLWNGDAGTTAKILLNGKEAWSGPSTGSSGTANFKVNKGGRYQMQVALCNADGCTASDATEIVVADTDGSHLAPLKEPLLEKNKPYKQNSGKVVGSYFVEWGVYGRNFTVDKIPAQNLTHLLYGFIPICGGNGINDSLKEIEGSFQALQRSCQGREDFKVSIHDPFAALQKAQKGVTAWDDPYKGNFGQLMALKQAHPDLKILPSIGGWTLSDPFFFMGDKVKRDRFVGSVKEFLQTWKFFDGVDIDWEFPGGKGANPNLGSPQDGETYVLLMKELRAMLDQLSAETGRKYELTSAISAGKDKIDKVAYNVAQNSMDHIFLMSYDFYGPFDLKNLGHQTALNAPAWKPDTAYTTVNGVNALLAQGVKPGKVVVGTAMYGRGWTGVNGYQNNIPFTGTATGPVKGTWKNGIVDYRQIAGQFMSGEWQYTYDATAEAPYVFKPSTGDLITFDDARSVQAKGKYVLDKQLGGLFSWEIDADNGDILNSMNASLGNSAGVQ

Compound | IC50 [1] [µM] | IC50 [2] [µM] | IC50 [3] [µM]
CNC(=O)NC(=N)NCCC[C@H](NC(C)=O)C(=O)O | 31 | 260 | > 30
CNC(=O)NC(=N)NCCC[C@H](NC(=O)[C@@H](C)NC(=O)[C@H](CC(=O)O)NC(C)=O)C(=O)N(C)[C@@H](Cc1ccccc1)C(=O)O | 8.4 | 30 | > 30
C=CCOC(=O)C[C@H](NC(=O)[C@H](Cc1ccccc1)N(C)C(=O)[C@H](CCCN=C(N)NC(=O)NC)NC(=O)[C@@H](C)NC(=O)[C@H](CC(=O)O)NC(C)=O)C(=O)O | 1.1 | 1 | > 30
CNC(=O)NC(=N)NCCC[C@H](NC(C)=O)C(=O)N(C)[C@@H](Cc1ccccc1)C(=O)O | 0.75 | 3.7 | > 30
C=CCOC(=O)C[C@H](NC(=O)[C@H](Cc1ccccc1)N(C)C(=O)[C@H](CCCNC(=N)NC(=O)NC)NC(=O)[C@@H](C)NC(C)=O)C(=O)O | 0.025 | 0.091 | > 30
C=CCOC(=O)C[C@H](NC(=O)[C@H](Cc1ccccc1)N(C)C(=O)[C@H](CCCNC(=N)NC(=O)NC)NC(C)=O)C(=O)O (Ac-Arg([CO-NHMe])-[NMeF]-Asp(OAll)-OH) | 0.14 | 0.13 | > 30
CNC(=O)NC(=N)NCCC[C@@H]1NC(=O)[C@@H](C)NC(=O)C[C@@H](C(=O)O)NC(=O)C[C@@H](C(=O)O)NC(=O)[C@H](Cc2ccccc2)N(C)C1=O [ARGIFIN] | 0.025 | 6.4 | > 30

Results, then the compound that gave them:

IC50 [1] [µM] | IC50 [2] [µM] | IC50 [3] [µM] | Compound
6.6 | 64 | > 30 | CNC(=O)NC(N)=NCCC[C@H](NC(=O)[C@@H](C)NC(C)=O)C(=O)O
32 | 110 | > 30 | CNC(=O)NC(N)=NCCC[C@H](NC(=O)[C@@H](C)NC(=O)[C@H](CC(=O)O)NC(C)=O)C(=O)O
0.09 | 2.7 | > 30 | CNC(=O)NC(=N)NCCC[C@H](NC(=O)[C@@H](C)NC(C)=O)C(=O)N(C)[C@@H](Cc1ccccc1)C(=O)O

Source: ChEMBL document CHEMBL1153397, “Argifin; efficient solid phase total synthesis and evaluation of analogues of acyclic peptide” (Bioorg Med Chem, 2009)
